Measured values as given in ChEMBL document CHEMBL4715736, “Identification of anticancer agents based on the thieno[2,3-b]pyridine and 1H-pyrazole molecular scaffolds” (2016).

Tests used:
Assay type in all cases: functional
HOP-62 [1] = test: Growth inhibition of human HOP-62 cells assessed as cell growth at 0.01 uM incubated for 48 hrs by sulforhodamine B assay relative to control; settings: read-out: Activity
NCI-H23 = test: Growth inhibition of human NCI-H23 cells assessed as cell growth at 1 uM incubated for 48 hrs by sulforhodamine B assay relative to control; settings: read-out: Activity
SF-268 [2] = test: Growth inhibition of human SF-268 cells incubated for 48 hrs by sulforhodamine B assay
Procedure, shortened: (§1)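 NCI DTP 60-line human tumour panel. Dose-response curves were run only for ligands active in the initial 10 µM screen. GI50 (concentration giving 50% of maximal inhibition of proliferation) and TGI (concentration giving total growth inhibition) were derived from these curves.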

Hs-578T [3] = test: Growth inhibition of human Hs-578T cells assessed as cell growth at 0.01 uM incubated for 48 hrs by sulforhodamine B assay relative to control; settings: read-out: Activity
MCF7 = test: Growth inhibition of human MCF7 cells assessed as cell growth at 0.1 uM incubated for 48 hrs by sulforhodamine B assay relative to control; settings: read-out: Activity
786-0 [4] = test: Growth inhibition of human 786-0 cells assessed as cell growth at 1 uM incubated for 48 hrs by sulforhodamine B assay relative to control; settings: read-out: Activity
Procedure, shortened: (§2)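 NCI Developmental Therapeutics Program NCI60 panel. Compounds that were active in the 10 µM one-dose screen went on to dose–response testing. Growth at each concentration is expressed relative to untreated control (100%). GI50 (concentration giving 50% of maximal inhibition of proliferation) and TGI (concentration giving total growth inhibition) were derived from the curves.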

NCI-H226 = test: Growth inhibition of human NCI-H226 cells assessed as cell growth at 1 uM incubated for 48 hrs by sulforhodamine B assay relative to control; settings: read-out: Activity
UO-31 [5] = test: Growth inhibition of human UO-31 cells assessed as cell growth at 100 uM incubated for 48 hrs by sulforhodamine B assay relative to control; settings: read-out: Activity
SN12C = test: Growth inhibition of human SN12C cells assessed as cell growth at 0.1 uM incubated for 48 hrs by sulforhodamine B assay relative to control; settings: read-out: Activity
786-0 [6] = test: Growth inhibition of human 786-0 cells incubated for 48 hrs by sulforhodamine B assay; procedure, shortened: as §2
Malme-3M = test: Growth inhibition of human Malme-3M cells incubated for 48 hrs by sulforhodamine B assay
Procedure, shortened: (§3)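 NCI60 panel at the NCI Developmental Therapeutics Program. Only compounds active in the 10 µM screen went to dose-response testing. GI50, the concentration giving 50% of maximal inhibition of proliferation, and TGI, the concentration giving total growth inhibition, were derived from the dose-response curves.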

PC-3 = test: Growth inhibition of human PC-3 cells assessed as cell growth at 100 uM incubated for 48 hrs by sulforhodamine B assay relative to control; settings: read-out: Activity
K562 = test: Growth inhibition of human K562 cells incubated for 48 hrs by sulforhodamine B assay; procedure, shortened: as §3
SW-620 = test: Growth inhibition of human SW-620 cells assessed as cell growth at 0.1 uM incubated for 48 hrs by sulforhodamine B assay relative to control; settings: read-out: Activity
IGROV-1 = test: Growth inhibition of human IGROV-1 cells assessed as cell growth at 0.01 uM incubated for 48 hrs by sulforhodamine B assay relative to control; settings: read-out: Activity
UACC-62 = test: Growth inhibition of human UACC-62 cells assessed as cell growth at 0.01 uM incubated for 48 hrs by sulforhodamine B assay relative to control; settings: read-out: Activity
MDA-MB-468 = test: Growth inhibition of human MDA-MB-468 cells assessed as cell growth at 100 uM incubated for 48 hrs by sulforhodamine B assay relative to control; settings: read-out: Activity
NCI-H460 = test: Growth inhibition of human NCI-H460 cells assessed as cell growth at 0.1 uM incubated for 48 hrs by sulforhodamine B assay relative to control; settings: read-out: Activity
OVCAR-3 = test: Growth inhibition of human OVCAR-3 cells assessed as cell growth at 0.01 uM incubated for 48 hrs by sulforhodamine B assay relative to control; settings: read-out: Activity
SF-268 [7] = test: Growth inhibition of human SF-268 cells assessed as cell growth at 1 uM incubated for 48 hrs by sulforhodamine B assay relative to control; settings: read-out: Activity
DU-145 = test: Growth inhibition of human DU-145 cells assessed as cell growth at 1 uM incubated for 48 hrs by sulforhodamine B assay relative to control; settings: read-out: Activity; procedure, shortened: as §2
UO-31 [8] = test: Growth inhibition of human UO-31 cells incubated for 48 hrs by sulforhodamine B assay; procedure, shortened: as §1
UACC-257 [9] = test: Growth inhibition of human UACC-257 cells assessed as cell growth at 0.1 uM incubated for 48 hrs by sulforhodamine B assay relative to control; settings: read-out: Activity
OVCAR-4 = test: Growth inhibition of human OVCAR-4 cells assessed as cell growth at 100 uM incubated for 48 hrs by sulforhodamine B assay relative to control; settings: read-out: Activity
ACHN [10] = test: Growth inhibition of human ACHN cells assessed as cell growth at 0.1 uM incubated for 48 hrs by sulforhodamine B assay relative to control; settings: read-out: Activity
SK-MEL-5 = test: Growth inhibition of human SK-MEL-5 cells assessed as cell growth at 0.01 uM incubated for 48 hrs by sulforhodamine B assay relative to control; settings: read-out: Activity
SNB-75 = test: Growth inhibition of human SNB-75 cells assessed as cell growth at 0.1 uM incubated for 48 hrs by sulforhodamine B assay relative to control; settings: read-out: Activity
HCC 2998 = test: Growth inhibition of human HCC 2998 cells assessed as cell growth at 1 uM incubated for 48 hrs by sulforhodamine B assay relative to control; settings: read-out: Activity; procedure, shortened: as §2
786-0 [11] = test: Growth inhibition of human 786-0 cells assessed as cell growth at 0.01 uM incubated for 48 hrs by sulforhodamine B assay relative to control; settings: read-out: Activity; procedure, shortened: as §2
NCI-H322M = test: Growth inhibition of human NCI-H322M cells assessed as cell growth at 0.01 uM incubated for 48 hrs by sulforhodamine B assay relative to control; settings: read-out: Activity
HOP-62 [12] = test: Growth inhibition of human HOP-62 cells incubated for 48 hrs by sulforhodamine B assay; procedure, shortened: as §3
Hs-578T [13] = test: Growth inhibition of human Hs-578T cells assessed as cell growth at 1 uM incubated for 48 hrs by sulforhodamine B assay relative to control; settings: read-out: Activity
RXF 393 = test: Growth inhibition of human RXF 393 cells assessed as cell growth at 100 uM incubated for 48 hrs by sulforhodamine B assay relative to control; settings: read-out: Activity
ACHN [14] = test: Growth inhibition of human ACHN cells assessed as cell growth at 100 uM incubated for 48 hrs by sulforhodamine B assay relative to control; settings: read-out: Activity
UACC-257 [15] = test: Growth inhibition of human UACC-257 cells assessed as cell growth at 100 uM incubated for 48 hrs by sulforhodamine B assay relative to control; settings: read-out: Activity
[16] = read-out: LC50 (the source's name)

Compound: Cc1cccc(NC(=O)c2sc3nc4c(cc3c2N)C(=O)CCC4)c1
- growth at 0.01 µM (HOP-62 [1]): 88%
- growth at 1 µM (NCI-H23): 35%
- GI50 (SF-268 [2]): 1540 nM
- LC50 (concentration killing 50% of cells) (SF-268 [2]): > 100 µM
- TGI (SF-268 [2]): > 100 µM
- growth at 0.01 µM (Hs-578T [3]): 88%
- growth at 0.1 µM (MCF7): 56%
- growth at 1 µM (786-0 [4]): 30%
- growth at 1 µM (NCI-H226): 57%
- growth at 100 µM (UO-31 [5]): -23%
- growth at 0.1 µM (SN12C): 87%
- GI50 (786-0 [6]): 404 nM
- TGI (786-0 [6]): ≥ 100 µM
- CC50 (786-0 [6]; [16]): ≥ 100 µM
- LC50 (Malme-3M): > 100 µM
- TGI (Malme-3M): ≥ 100 µM
- growth at 100 µM (PC-3): -26%
- GI50 (K562): 144 nM
- LC50 (concentration killing 50% of cells) (K562): > 100 µM
- TGI (K562): > 100 µM
- growth at 0.1 µM (SW-620): 60%
- growth at 0.01 µM (IGROV-1): 100%
- growth at 0.01 µM (UACC-62): 94%
- growth at 100 µM (MDA-MB-468): 5%
- growth at 0.1 µM (NCI-H460): 83%
- growth at 0.01 µM (OVCAR-3): 98%
- growth at 1 µM (SF-268 [7]): 54%
- growth at 1 µM (DU-145): 3%
- TGI (UO-31 [8]): ≥ 100 µM
- CC50 (UO-31 [8]; [16]): > 100 µM
- growth at 0.1 µM (UACC-257 [9]): 58%
- growth at 100 µM (OVCAR-4): -56%
- growth at 0.1 µM (ACHN [10]): 91%
- growth at 0.01 µM (SK-MEL-5): 97%
- growth at 0.1 µM (SNB-75): 75%
- growth at 1 µM (HCC 2998): 28%
- growth at 0.01 µM (786-0 [11]): 88%
- growth at 0.01 µM (NCI-H322M): 97%
- GI50 (HOP-62 [12]): 331 nM
- LC50 (HOP-62 [12]): > 100 µM
- TGI (HOP-62 [12]): ≥ 100 µM
- growth at 1 µM (Hs-578T [13]): 11%
- growth at 100 µM (RXF 393): 5%
- growth at 100 µM (ACHN [14]): -21%
- growth at 100 µM (UACC-257 [15]): -16%
